In ChEMBL document CHEMBL4052595, “Application of Residual Dipolar Couplings and Selective Quantitative NOE to Establish the Structures of Tetranortriterpenoids from Xylocarpus rumphii” (J Nat Prod, 2017):
Active and inactive are the calls of the source.

Tests used:
Format in all cases: functional, cell-based
UACC-62 = assay: Growth inhibition of human UACC62 cells at 10^-5 M incubated for 48 hrs by sulforhodamine B assay
How it was run: (§1)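 Tested at a single concentration of 1 × 10−5 M as part of the NCI59 cell-line one-dose screen.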

MOLT-4 = assay: Growth inhibition of human MOLT4 cells at 10^-5 M incubated for 48 hrs by sulforhodamine B assay
How it was run: (§2)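 Run in the NCI59 one-dose cell-line screen, with each compound tested at a single concentration of 1 × 10−5 M.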

OVCAR-3 = assay: Growth inhibition of human OVCAR3 cells at 10^-5 M incubated for 48 hrs by sulforhodamine B assay; how it was run: as §2
HCC 2998 = assay: Growth inhibition of human HCC2998 cells at 10^-5 M incubated for 48 hrs by sulforhodamine B assay; how it was run: as §2
UO-31 = assay: Growth inhibition of human UO31 cells at 10^-5 M incubated for 48 hrs by sulforhodamine B assay; how it was run: as §1
M14 = assay: Growth inhibition of human M14 cells at 10^-5 M incubated for 48 hrs by sulforhodamine B assay; how it was run: as §2
OVCAR-8 = assay: Growth inhibition of human OVCAR8 cells at 10^-5 M incubated for 48 hrs by sulforhodamine B assay; how it was run: as §2
RXF 393 = assay: Growth inhibition of human RXF393 cells at 10^-5 M incubated for 48 hrs by sulforhodamine B assay; how it was run: as §2
EKVX = assay: Growth inhibition of human EKVX cells at 10^-5 M incubated for 48 hrs by sulforhodamine B assay; how it was run: as §2
UACC-257 = assay: Growth inhibition of human UACC257 cells at 10^-5 M incubated for 48 hrs by sulforhodamine B assay; how it was run: as §1
BT-549 = assay: Growth inhibition of human BT549 cells at 10^-5 M incubated for 48 hrs by sulforhodamine B assay; how it was run: as §2
DU-145 = assay: Growth inhibition of human DU145 cells at 10^-5 M incubated for 48 hrs by sulforhodamine B assay; how it was run: as §2
NCI/ADR-RES = assay: Growth inhibition of human NCI/ADR-RES cells at 10^-5 M incubated for 48 hrs by sulforhodamine B assay; how it was run: as §2
HCT-116 = assay: Growth inhibition of human HCT116 cells at 10^-5 M incubated for 48 hrs by sulforhodamine B assay; how it was run: as §2
T47D = assay: Growth inhibition of human T47D cells at 10^-5 M incubated for 48 hrs by sulforhodamine B assay; how it was run: as §1
HOP-62 = assay: Growth inhibition of human HOP62 cells at 10^-5 M incubated for 48 hrs by sulforhodamine B assay; how it was run: as §2
MDA-MB-435 = assay: Growth inhibition of human MDA-MB-435 cells at 10^-5 M incubated for 48 hrs by sulforhodamine B assay; how it was run: as §2
SR = assay: Growth inhibition of human SR cells at 10^-5 M incubated for 48 hrs by sulforhodamine B assay; how it was run: as §2
PC-3 = assay: Growth inhibition of human PC3 cells at 10^-5 M incubated for 48 hrs by sulforhodamine B assay; how it was run: as §2
U-251 = assay: Growth inhibition of human U251 cells at 10^-5 M incubated for 48 hrs by sulforhodamine B assay; how it was run: as §1
OVCAR-5 = assay: Growth inhibition of human OVCAR5 cells at 10^-5 M incubated for 48 hrs by sulforhodamine B assay; how it was run: as §2
A549 = assay: Growth inhibition of human A549/ATCC cells at 10^-5 M incubated for 48 hrs by sulforhodamine B assay; how it was run: as §2
SF-295 = assay: Growth inhibition of human SF295 cells at 10^-5 M incubated for 48 hrs by sulforhodamine B assay; how it was run: as §2
SW-620 = assay: Growth inhibition of human SW620 cells at 10^-5 M incubated for 48 hrs by sulforhodamine B assay; how it was run: as §1
RPMI-8226 = assay: Growth inhibition of human RPMI8226 cells at 10^-5 M incubated for 48 hrs by sulforhodamine B assay; how it was run: as §2
SK-MEL-5 = assay: Growth inhibition of human SK-MEL-5 cells at 10^-5 M incubated for 48 hrs by sulforhodamine B assay; how it was run: as §2
SF-268 = assay: Growth inhibition of human SF268 cells at 10^-5 M incubated for 48 hrs by sulforhodamine B assay; how it was run: as §2
NCI-H23 = assay: Growth inhibition of human NCI-H23 cells at 10^-5 M incubated for 48 hrs by sulforhodamine B assay; how it was run: as §2
SNB-75 = assay: Growth inhibition of human SNB75 cells at 10^-5 M incubated for 48 hrs by sulforhodamine B assay; how it was run: as §2
HOP-92 = assay: Growth inhibition of human HOP92 cells at 10^-5 M incubated for 48 hrs by sulforhodamine B assay; how it was run: as §2
OVCAR-4 = assay: Growth inhibition of human OVCAR4 cells at 10^-5 M incubated for 48 hrs by sulforhodamine B assay; how it was run: as §2
HL-60(TB) = assay: Growth inhibition of human HL-60(TB) cells at 10^-5 M incubated for 48 hrs by sulforhodamine B assay
How it was run: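 Run in the NCI59 cell-line one-dose screen, with each compound tested at a single concentration of 1 × 10−5 M.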

MDA-MB-231 = assay: Growth inhibition of human MDA-MB-231 cells at 10^-5 M incubated for 48 hrs by sulforhodamine B assay; how it was run: as §2
786-0 = assay: Growth inhibition of human 786-0 cells at 10^-5 M incubated for 48 hrs by sulforhodamine B assay; how it was run: as §2
CAKI-1 = assay: Growth inhibition of human Caki1 cells at 10^-5 M incubated for 48 hrs by sulforhodamine B assay; how it was run: as §2
SK-MEL-28 = assay: Growth inhibition of human SK-MEL-28 cells at 10^-5 M incubated for 48 hrs by sulforhodamine B assay; how it was run: as §2
NCI-H226 = assay: Growth inhibition of human NCI-H226 cells at 10^-5 M incubated for 48 hrs by sulforhodamine B assay; how it was run: as §2
CCRF-CEM = assay: Growth inhibition of human CCRF-CEM cells at 10^-5 M incubated for 48 hrs by sulforhodamine B assay; how it was run: as §2
KM12 = assay: Growth inhibition of human KM12 cells at 10^-5 M incubated for 48 hrs by sulforhodamine B assay; how it was run: as §2
HT-29 = assay: Growth inhibition of human HT-29 cells at 10^-5 M incubated for 48 hrs by sulforhodamine B assay; how it was run: as §2
COLO 205 = assay: Growth inhibition of human COLO205 cells at 10^-5 M incubated for 48 hrs by sulforhodamine B assay; how it was run: as §2
IGROV-1 = assay: Growth inhibition of human IGROV1 cells at 10^-5 M incubated for 48 hrs by sulforhodamine B assay; how it was run: as §2
Hs-578T = assay: Growth inhibition of human Hs 578T cells at 10^-5 M incubated for 48 hrs by sulforhodamine B assay; how it was run: as §2
MCF7 = assay: Growth inhibition of human MCF7 cells at 10^-5 M incubated for 48 hrs by sulforhodamine B assay; how it was run: as §2
SK-OV-3 = assay: Growth inhibition of human SKOV3 cells at 10^-5 M incubated for 48 hrs by sulforhodamine B assay; how it was run: as §2
LOX IMVI = assay: Growth inhibition of human LOXIMVI cells at 10^-5 M incubated for 48 hrs by sulforhodamine B assay; how it was run: as §2
A498 = assay: Growth inhibition of human A498 cells at 10^-5 M incubated for 48 hrs by sulforhodamine B assay; how it was run: as §2
NCI-H322M = assay: Growth inhibition of human NCI-H322M cells at 10^-5 M incubated for 48 hrs by sulforhodamine B assay; how it was run: as §2
K562 = assay: Growth inhibition of human K562 cells at 10^-5 M incubated for 48 hrs by sulforhodamine B assay; how it was run: as §2
SN12C = assay: Growth inhibition of human SN12C cells at 10^-5 M incubated for 48 hrs by sulforhodamine B assay; how it was run: as §2
ACHN = assay: Growth inhibition of human ACHN cells at 10^-5 M incubated for 48 hrs by sulforhodamine B assay; how it was run: as §2
HCT-15 = assay: Growth inhibition of human HCT15 cells at 10^-5 M incubated for 48 hrs by sulforhodamine B assay; how it was run: as §2
TK-10 = assay: Growth inhibition of human TK10 cells at 10^-5 M incubated for 48 hrs by sulforhodamine B assay; how it was run: as §1
NCI-H522 = assay: Growth inhibition of human NCI-H522 cells at 10^-5 M incubated for 48 hrs by sulforhodamine B assay; how it was run: as §2
SNB-19 = assay: Growth inhibition of human SNB19 cells at 10^-5 M incubated for 48 hrs by sulforhodamine B assay; how it was run: as §2
SK-MEL-2 = assay: Growth inhibition of human SK-MEL-2 cells at 10^-5 M incubated for 48 hrs by sulforhodamine B assay; how it was run: as §2
SF-539 = assay: Growth inhibition of human SF539 cells at 10^-5 M incubated for 48 hrs by sulforhodamine B assay; how it was run: as §2
NCI-H460 = assay: Growth inhibition of human NCI-H460 cells at 10^-5 M incubated for 48 hrs by sulforhodamine B assay; how it was run: as §2

Measured: growth inhibition (GI)

CC[C@H](C)C(=O)O[C@@H]1[C@H]2[C@@H](OC(=O)C(C)C)C(C)(C)[C@H](CC(=O)OC)[C@@]3(C)[C@H]4CC[C@]5(C)C(=CC(=O)O[C@H]5C5=CC(O)OC5=O)[C@@]14O[C@@]23O (stereo partly drawn)
inactive: UACC-62 | MOLT-4 | OVCAR-3 | HCC 2998 | UO-31 | M14 | OVCAR-8 | RXF 393 | EKVX | UACC-257 | BT-549 | DU-145 | NCI/ADR-RES | HCT-116 | T47D | HOP-62 | MDA-MB-435 | SR | PC-3 | U-251 | OVCAR-5 | A549 | SF-295 | SW-620 | RPMI-8226 | SK-MEL-5 | SF-268 | NCI-H23 | SNB-75 | HOP-92 | OVCAR-4 | HL-60(TB) | MDA-MB-231 | 786-0 | CAKI-1 | SK-MEL-28 | NCI-H226 | CCRF-CEM | KM12 | HT-29 | COLO 205 | IGROV-1 | Hs-578T | MCF7 | SK-OV-3 | LOX IMVI | A498 | NCI-H322M | K562 | SN12C | ACHN | HCT-15 | TK-10 | NCI-H522 | SNB-19 | SK-MEL-2 | SF-539 | NCI-H460
